The results in this text go back to ChEMBL document CHEMBL1144286, “Parallel synthesis of pteridine derivatives as potent inhibitors for hepatitis C virus NS5B RNA-dependent RNA polymerase” (Bioorg Med Chem Lett, 2005).

This test addresses RNA-directed RNA polymerase (Hepacivirus hominis, UniProt O39930). Kind of test: Inhibitory concentration against RNA dependent RNA polymerase Nonstructural protein 5B of hepatitis C virus. In outline: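 Run per an earlier published HCV NS5B RdRp procedure. Compounds were dissolved in DMSO and then transferred into assay buffer. Each was tested in duplicate, and IC50 was taken as the concentration giving 50% inhibition of polymerase activity.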

The structures appear in SMILES notation. pIC50: −log10 of the molar value. A value given as a limit tells only on which side of the number the result lay.

A word on the pIC50: it is the negative decadic logarithm of the IC50, by convention in mol/L. A high value points to a small IC50.

Chain of RNA-directed RNA polymerase (O39930 whole entry): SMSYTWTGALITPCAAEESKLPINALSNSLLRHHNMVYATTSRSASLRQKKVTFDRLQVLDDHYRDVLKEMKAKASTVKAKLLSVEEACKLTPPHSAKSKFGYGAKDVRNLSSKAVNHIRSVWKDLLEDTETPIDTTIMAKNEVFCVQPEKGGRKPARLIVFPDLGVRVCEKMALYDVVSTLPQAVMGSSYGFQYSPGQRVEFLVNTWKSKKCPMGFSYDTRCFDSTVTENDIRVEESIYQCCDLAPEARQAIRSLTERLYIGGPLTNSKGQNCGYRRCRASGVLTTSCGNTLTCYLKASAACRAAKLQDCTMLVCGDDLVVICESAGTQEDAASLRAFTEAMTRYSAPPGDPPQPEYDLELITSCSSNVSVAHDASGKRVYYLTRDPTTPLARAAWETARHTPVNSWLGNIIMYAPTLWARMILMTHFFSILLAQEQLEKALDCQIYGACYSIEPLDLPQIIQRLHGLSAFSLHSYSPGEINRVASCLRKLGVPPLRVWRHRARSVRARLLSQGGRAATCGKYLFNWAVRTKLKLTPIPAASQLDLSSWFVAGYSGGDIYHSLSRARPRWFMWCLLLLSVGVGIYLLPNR

Consider `COc1cccc(-c2nc3ncnc(O)c3nc2-c2cccc(OC)c2)c1`, for which the negative logarithm of the IC50 (pIC50) is < 4.00. With `Oc1ncnc2nc(-c3ccccn3)c(-c3ccccn3)nc12` the figure was < 4.00. With `Fc1ccc(CCNc2ncnc3nc(-c4ccc(F)cc4)c(-c4ccc(F)cc4)nc23)cc1` the figure was 4.59. With `Oc1ncnc2nc(-c3ccco3)c(-c3ccco3)nc12`, the pIC50 was 4.24. In turn, `COC(=O)C1CCCN1c1ncnc2nc(-c3ccc(F)cc3)c(-c3ccc(F)cc3)nc12` (configuration not stated) had a pIC50 of 4.29.

With `Fc1ccc(-c2nc3ncnc(N4CCCCC4)c3nc2-c2ccc(F)cc2)cc1`, the pIC50 is 4.17. Take `CCCCOCCCNc1ncnc2nc(-c3ccc(F)cc3)c(-c3ccc(F)cc3)nc12`: the pIC50 was 4.14. In the case of `O=[N+]([O-])c1ccc(-c2nc3ncnc(O)c3nc2-c2ccccc2)cc1`, the negative-log IC50 (pIC50) was 4.52. With `Oc1ncnc2nc(-c3ccc(F)cc3)c(-c3ccc(F)cc3)nc12` the figure was 6.30.

The compound `Fc1ccc(-c2nc3ncnc(NCc4ccco4)c3nc2-c2ccc(F)cc2)cc1` had a negative-log IC50 (pIC50) of 5.54.

For the compound `CCCCC(CC)CNc1ncnc2nc(-c3ccc(F)cc3)c(-c3ccc(F)cc3)nc12` (configuration not stated), the negative-log IC50 (pIC50) was 5.00. `Fc1ccc(-c2nc3ncnc(NC4CCC4)c3nc2-c2ccc(F)cc2)cc1` gave a negative-log IC50 (pIC50) of 5.68. With `CC1CCC(Nc2ncnc3nc(-c4ccc(F)cc4)c(-c4ccc(F)cc4)nc23)CC1` (configuration not stated) the figure was 5.89.

`Fc1ccc(-c2nc3ncnc(NC4CCCCCC4)c3nc2-c2ccc(F)cc2)cc1` showed a pIC50 of 5.49. With `CCNc1ncnc2nc(-c3ccc(F)cc3)c(-c3ccc(F)cc3)nc12` the figure was 5.54; with `CCCCOCCCNc1ncnc2nc(-c3ccccc3)c(-c3ccccc3)nc12`, 4.06; with `Oc1ncnc2nc(-c3ccccc3)c(-c3ccccc3)nc12`, 4.82.

As to `O=c1[nH]cnc2nc(-c3ccc(Br)cc3)c(-c3ccc(Br)cc3)nc12`, the negative-log IC50 (pIC50) is 4.52. With `Cc1ccc(-c2nc3ncnc(O)c3nc2-c2ccc(C)cc2)cc1` the figure was < 4.00; with `CCNc1ncnc2nc(-c3ccccc3)c(-c3ccccc3)nc12`, 4.80; with `Cc1ccc(CNc2ncnc3nc(-c4ccccc4)c(-c4ccccc4)nc23)cc1`, < 4.00. On to `Fc1ccc(-c2nc3ncnc(NCCc4ccccc4)c3nc2-c2ccc(F)cc2)cc1`, for which the pIC50 is 4.89. As to `Fc1ccc(CCNc2ncnc3nc(-c4ccccc4)c(-c4ccccc4)nc23)cc1`, the pIC50 is < 4.00. In turn, `CCCC(C)Nc1ncnc2nc(-c3ccccc3)c(-c3ccccc3)nc12` (configuration not stated) had a pIC50 of 5.22. With `Cc1ccc(CNc2ncnc3nc(-c4ccc(F)cc4)c(-c4ccc(F)cc4)nc23)cc1` the figure was 5.02. Consider `O=c1[nH]cnc2nc(-c3ccccc3Cl)c(-c3ccccc3Cl)nc12`, for which the pIC50 is < 4.00.

With `COc1ccc(-c2nc3ncnc(O)c3nc2-c2ccc(OC)cc2)cc1`, the pIC50 is < 4.00. With `CCCCCCNc1ncnc2nc(-c3ccccc3)c(-c3ccccc3)nc12` the figure was < 4.00; with `O=c1[nH]cnc2nc3c(nc12)C1CCCCC31` (configuration not stated), < 4.00. With `CN(C)c1ncnc2nc(-c3ccc(F)cc3)c(-c3ccc(F)cc3)nc12` the figure was 4.68. With `c1ccc(-c2nc3ncnc(NC4CCCCCC4)c3nc2-c2ccccc2)cc1` the figure was 4.54; with `O=c1[nH]cnc2nc3c4ccccc4c4ccccc4c3nc12`, < 4.00. Turning to `CCCC(C)Nc1ncnc2nc(-c3ccc(F)cc3)c(-c3ccc(F)cc3)nc12` (configuration not stated), the pIC50 was 5.82. With `c1ccc(-c2nc3ncnc(N4CCCCC4)c3nc2-c2ccccc2)cc1` the figure was < 4.00; with `O=c1[nH]cnc2nc(-c3ccccc3)c(-c3ccc([N+](=O)[O-])cc3)nc12`, 4.64; with `CCCCCCNc1ncnc2nc(-c3ccc(F)cc3)c(-c3ccc(F)cc3)nc12`, < 4.00.

Take `COc1ccccc1CCNc1ncnc2nc(-c3ccc(F)cc3)c(-c3ccc(F)cc3)nc12`: the pIC50 was 4.10.
